Measurements of several laboratories.
Each line is one published result; the experiments were not run side by side.
Target: Ephrin type-A receptor 5 (EPHA5, Homo sapiens, UniProt P54756)

CC1CCCN1c1nccc(-c2cnn3ncccc23)n1 (centres unmarked)
remaining binding (binding; 1 µM): 100%

Cc1cnc(Nc2ccc(C(=O)N3CCC(N4CCCC4)CC3)cc2)nc1-c1cc2ccccc2s1
remaining binding (binding, competition with immobilised ligand; 1 µM): 74%

Cc1cnn2ncc(-c3ccnc(N(C)C)n3)c2c1
remaining binding (binding; 1 µM): 100%

COc1cnc(Nc2cccc(S(N)(=O)=O)c2)nc1N1CCN(c2ccccc2)CC1
remaining binding (binding, competition with immobilised ligand; 1 µM): 100%

C[C@@]1(Cc2ccc(C#N)cc2)C(=O)N(c2cc(Cl)cc(Cl)c2)c2ncc(C(=O)NC3(c4nc(C5CCC5)no4)CC3)n21
remaining binding (cell-free assay, competition with immobilised ligand; 1 µM): 100%

CN(c1nccc(-c2cnn3ncccc23)n1)C1CC1
remaining binding (binding; 1 µM): 100%

C[C@H](c1cccc(C#N)c1)n1cc(Cl)cc(C(N)=O)c1=N
remaining binding (cell-free assay, competition with immobilised ligand; 1 µM): 96%

O=C(NCCCN1CCOCC1)c1ccc(Nc2ncc(Cl)c(-c3ccc(Cl)s3)n2)cc1
remaining binding (binding, competition with immobilised ligand; 1 µM): 99%

c1cncc(-c2cccc(Nc3nccc(NC4CCCCC4)n3)c2)c1
remaining binding (binding, competition with immobilised ligand; 10 µM): 100%

N[C@H]1CCN(c2nccc(-c3cnn4ncccc34)n2)C1
remaining binding (binding; 1 µM): 100%

FC(F)(F)Oc1cccc(-c2cnc3ccc(-c4ccncc4)nn23)c1
remaining binding (cell-free assay, competition with immobilised ligand; 5 µM): 90%

CCC(=N\O)/C(C)=C/c1ccc(F)cc1
remaining binding (cell-free assay, competition with immobilised ligand; 1 µM): 64%

O=C(NCCCN1CCOCC1)c1ccc(Nc2nccc(-c3cc4ccccc4s3)n2)cc1
remaining binding (binding, competition with immobilised ligand; 1 µM): 88%

F[C@@H]1CCN(c2nccc(-c3cnn4ncccc34)n2)C1
remaining binding (binding; 1 µM): 100%

CC(=O)Nc1c(C(C)=O)c(=O)n(C)c2nc(-c3ccc(Cl)cc3Cl)c(-c3ccc(Cl)cc3)cc12
remaining binding (cell-free assay, competition with immobilised ligand; 1 µM): 100%

C[C@H]1CCN(c2nccc(-c3cnn4ncccc34)n2)C1
remaining binding (binding; 1 µM): 95%

CC1=C(C#N)C(c2ccc3c(c2)c(NC(=O)c2ccccc2C)nn3C)C(C#N)=C(C)N1
remaining binding (cell-free assay, competition with immobilised ligand; 1 µM): 77%

CNC(=O)[C@@H]1CC[C@@H](n2c(-c3ccc4cnccc4c3)nc3ccc(C(=O)NCc4cccc(C(N)=O)c4)cc32)C1
remaining binding (binding, competition with immobilised ligand; 1 µM): 100%

CNC(=O)Nc1ccc2c(c1)[C@@]1(CC2)OC(=O)N(CC(=O)N(Cc2ccc(F)cc2)[C@@H](C)C(F)(F)F)C1=O
remaining binding (cell-free assay, competition with immobilised ligand; 1 µM): 94%

O=C(NCC1CCOCC1)c1n[nH]cc1NC(=O)c1c(F)cccc1F
remaining binding (binding, competition with immobilised ligand; 1 µM): 100%
